# Source: ChEMBL document CHEMBL4312006, “A novel chalcone derivative as Nrf2 activator attenuates learning and memory impairment in a scopolamine-induced mouse model” (Eur J Med Chem, 2020)
# Activity calls are given as the source filed them. No cut-off for these calls is given here.
# Experiments:
# [1] = biological target: T1, Nuclear factor erythroid 2-related factor 2 (Mus musculus) (UniProt Q60795); test: Activation of NRF2 in mouse BV2 cells assessed as increase in HO1 protein expression at 3 uM incubated for 6 hrs by Western blot analysis; type: cell-based
# T1 sequence (whole entry): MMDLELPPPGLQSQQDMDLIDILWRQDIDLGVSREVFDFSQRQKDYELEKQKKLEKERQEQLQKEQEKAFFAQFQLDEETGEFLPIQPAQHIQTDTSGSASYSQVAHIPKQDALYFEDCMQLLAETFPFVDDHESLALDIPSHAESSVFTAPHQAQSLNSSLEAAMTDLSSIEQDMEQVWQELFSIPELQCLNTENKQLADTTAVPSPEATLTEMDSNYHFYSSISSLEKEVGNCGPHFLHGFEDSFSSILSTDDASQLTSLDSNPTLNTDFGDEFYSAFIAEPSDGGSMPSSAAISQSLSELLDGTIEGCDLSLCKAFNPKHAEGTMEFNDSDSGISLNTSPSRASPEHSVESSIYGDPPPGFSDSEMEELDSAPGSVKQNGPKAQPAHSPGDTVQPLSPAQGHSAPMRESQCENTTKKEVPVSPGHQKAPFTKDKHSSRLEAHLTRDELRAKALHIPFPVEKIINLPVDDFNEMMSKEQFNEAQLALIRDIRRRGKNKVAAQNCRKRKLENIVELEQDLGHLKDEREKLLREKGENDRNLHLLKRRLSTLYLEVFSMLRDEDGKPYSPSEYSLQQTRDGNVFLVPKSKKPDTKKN
# In short: (§1)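 BV-2 cells washed in ice-cold PBS and lysed on ice for 40 min in RIPA buffer with protease inhibitors. Nuclear fractions prepared separately. 10 μg protein run on SDS-PAGE and blotted to PVDF. Membranes blocked in 5% skim milk/TBST and probed overnight at 4 °C for Nrf2, HO-1, GCLM or SOD1. HRP secondary with ECL detection. Band densities normalised to Lamin B1 or β-actin.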
# [2] = biological target: T1, Nuclear factor erythroid 2-related factor 2 (Mus musculus); test: Activation of NRF2 in mouse BV2 cells assessed as increase in GCLM protein expression at 3 uM incubated for 6 hrs by Western blot analysis; type: cell-based; in short: as §1
# [3] = biological target: T1, Nuclear factor erythroid 2-related factor 2 (Mus musculus); test: Activation of NRF2 in mouse BV2 cells assessed as increase in GCLM protein expression at 10 uM incubated for 12 hrs by Western blot analysis; type: cell-based; in short: as §1
# [4] = biological target: T1, Nuclear factor erythroid 2-related factor 2 (Mus musculus); test: Activation of NRF2 in mouse BV2 cells assessed as inhibition of LPS-stimulated iNOS expression preincubated for 3 hrs followed by LPS stimulation for 24 hrs by Western blot analysis; type: cell-based
# In short: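 LPS-stimulated BV-2 cells pretreated with compound for 3 h. iNOS immunoblot (1:500) on 10 μg RIPA lysate protein, detected by ECL. Densities normalised to β-actin or Lamin B1 and compared with LPS-treated control.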
# [5] = Stability in human liver microsomes assessed as compound remaining after 30 mins; type: ADME, Microsome; conditions: read-out: Stability
# [6] = Stability in human plasma assessed as compound remaining after 30 mins; type: ADME, cell-free; conditions: read-out: Stability
# CYP2C19 = CYP2C19 (Homo sapiens, UniProt P33261); test: Inhibition of CYP2C19 (unknown origin) assessed as remaining activity relative to control; type: ADME
# CYP2D6 = CYP2D6 (Homo sapiens, UniProt P10635); test: Inhibition of CYP2D6 (unknown origin) assessed as remaining activity relative to control; type: ADME
# Mus musculus = test: Effect on mean number of arm entries in C57BL/6 mouse model of scopolamine-induced amnesia at 30 mg/kg, po administered for 5 days and measured on day 5 after 30 mins of scopolamine stimulation by Y-maze test; type: ADME, organism-based; conditions: in vivo
# In short: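 Male C57BL/6N mice given 30 mg/kg/day compound in saline by gavage for 5 days. Scopolamine 2 mg/kg in saline given i.p. 30 min before testing on the last day. Mice handled daily for 7 days beforehand. Free exploration of a three-arm Y-maze for 10 min, with entries scored manually (all four paws). Alternation = consecutive entries into three different arms.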
# Sequence of CYP2C19 (P33261 whole entry): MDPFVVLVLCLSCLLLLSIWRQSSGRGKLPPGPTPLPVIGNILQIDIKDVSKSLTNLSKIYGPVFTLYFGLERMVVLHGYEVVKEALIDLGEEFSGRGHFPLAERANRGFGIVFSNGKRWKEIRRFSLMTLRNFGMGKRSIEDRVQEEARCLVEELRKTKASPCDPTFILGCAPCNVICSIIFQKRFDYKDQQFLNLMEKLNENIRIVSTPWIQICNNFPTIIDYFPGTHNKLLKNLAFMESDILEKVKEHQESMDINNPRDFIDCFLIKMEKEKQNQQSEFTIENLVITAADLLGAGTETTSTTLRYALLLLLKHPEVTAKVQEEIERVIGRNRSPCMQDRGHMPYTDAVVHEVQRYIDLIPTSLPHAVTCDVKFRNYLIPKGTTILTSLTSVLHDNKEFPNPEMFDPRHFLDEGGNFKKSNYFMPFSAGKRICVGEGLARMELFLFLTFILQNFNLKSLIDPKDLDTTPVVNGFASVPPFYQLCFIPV
# Sequence of CYP2D6 (P10635 whole entry): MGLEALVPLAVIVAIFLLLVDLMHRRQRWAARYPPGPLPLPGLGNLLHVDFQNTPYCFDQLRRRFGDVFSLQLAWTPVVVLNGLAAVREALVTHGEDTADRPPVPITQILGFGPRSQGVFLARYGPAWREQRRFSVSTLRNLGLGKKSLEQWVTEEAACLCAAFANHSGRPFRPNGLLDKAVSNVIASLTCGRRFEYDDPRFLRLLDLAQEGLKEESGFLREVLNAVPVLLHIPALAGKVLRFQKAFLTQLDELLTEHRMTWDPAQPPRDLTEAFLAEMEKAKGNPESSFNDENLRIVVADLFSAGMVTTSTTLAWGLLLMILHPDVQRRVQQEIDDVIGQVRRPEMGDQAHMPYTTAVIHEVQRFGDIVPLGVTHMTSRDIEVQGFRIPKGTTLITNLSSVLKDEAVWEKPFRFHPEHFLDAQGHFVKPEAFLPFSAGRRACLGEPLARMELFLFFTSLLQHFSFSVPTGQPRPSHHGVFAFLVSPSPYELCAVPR
compound,measurement,setting,value
CN1CCN(C(=O)COc2ccc(C(=O)/C=C/c3ccccc3C(F)(F)F)cc2)CC1.Cl,Activity,[1],Active
same,Activity,[2],Active
same,fold change (FC),[3],> 15
same,Activity,[4],Dose-dependent effect
same,remaining at 0.5 h,[5],16.1%
same,remaining at 0.5 h,[6],> 100%
same,activity,CYP2C19,79.3%
same,activity,CYP2D6,> 100%
same,activity,Mus musculus,Non-Toxic
